The structures appear in SMILES notation.

The source of these data is ChEMBL document CHEMBL1955766, “Structure guided development of novel thymidine mimetics targeting Pseudomonas aeruginosa thymidylate kinase: from hit to lead generation” (J Med Chem, 2012).

Test [1] can be described thus: Inhibition of Pseudomonas aeruginosa thymidylate kinase expressed in Escherichia coli BL21 (DE3) cells assessed as phosphorylation of dTMP to dTDP after 20 mins by spectrophotometric analysis. A digest of the protocol: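 PaTMK from pET15b in E. coli BL21 DE3, purified by HisTrap and Superdex 200, used at 40 nM. dTDP formation was coupled via PK/LDH/NDP kinase to NADH oxidation (A340) over 20 min at 25 °C.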

The subject of test [2] is Pseudomonas aeruginosa. The test is described as follows: Antibacterial activity against Pseudomonas aeruginosa PAO1. The format is functional.
Test [3] is described as follows: Selectivity ratio of IC50 for human thymidylate kinase to IC50 for Pseudomonas aeruginosa thymidylate kinase. A digest of the protocol: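 Compound tested at 0.39–200 μM. Reaction 2 min at room temperature, then ADP detection reagents 30 min. Fluorescence read at ex 485/em 535 nm, corrected using 5 μM ADP interference controls and no-enzyme controls. Result is the ratio against the PaTMK coupled-assay IC50.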

Test [4] deals with T1, Thymidylate kinase (Homo sapiens) (UniProt P23919).
T1 sequence (whole entry): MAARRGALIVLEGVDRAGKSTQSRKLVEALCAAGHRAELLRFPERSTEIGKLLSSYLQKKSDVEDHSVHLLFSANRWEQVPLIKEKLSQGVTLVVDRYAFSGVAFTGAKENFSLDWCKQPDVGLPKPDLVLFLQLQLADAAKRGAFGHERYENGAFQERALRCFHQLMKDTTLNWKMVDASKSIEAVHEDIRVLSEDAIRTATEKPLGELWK
As to the kind of experiment: Inhibition of human thymidylate kinase using dTMP as substrate at 200 uM after 30 mins by fluorescence analysis. A digest of the protocol: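 Inhibitor range 0.39–200 μM. Reaction runs 2 min at room temperature, then ADP-detection reagents for 30 min. Read-out is fluorescence at ex 485/em 535 nm. Percent inhibition is corrected using no-enzyme and 5 μM ADP interference controls.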

The test system of test [5] is Pseudomonas aeruginosa. As to the kind of experiment: Antibacterial activity against […], MexXY, MeyZ efflux pump- knock out Pseudomonas aeruginosa PAO280. It counts as functional.
A further test deals with T2, Thymidylate kinase (Homo sapiens, UniProt P23919).
T2 sequence (P23919 whole entry): T1 sequence (whole entry)
As to the kind of experiment: Inhibition of human thymidylate kinase using dTMP as substrate after 30 mins by fluorescence analysis.

The test system of another test is BL21-DE3. The test is described as follows: Ratio of dFTM IC50 to compound IC50 for Pseudomonas aeruginosa thymidylate kinase expressed in Escherichia coli BL21 (DE3) cells assessed as phosphorylation of TMP to dTDP after 20 mins by spectrophotometric analysis. An outline of the steps: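 His-tagged P. aeruginosa TMK expressed in E. coli BL21(DE3) and purified (Ni affinity, gel filtration). TMK diluted in buffer; 40 nM enzyme. Coupled PK/LDH/NDP kinase read-out: 2 mM ATP, 54 μM TMP, 2 mM PEP, 0.22 mM NADH, 40 mM HEPES pH 8.0, 80 mM KCl, 1.6 mM MgCl2. A340 decrease followed 20 min at 25 °C. Twenty 1.67-fold dilutions from 200 or 100 μM final. Initial rates relative to EDTA and enzyme-alone controls. IC50 ratio versus reference inhibitor.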

As usually defined, the IC50 is the midpoint of a concentration-inhibition curve. For orientation: MIC means the lowest concentration found to suppress growth. One may read the inhibition as the share of the control response that was lost under treatment. For `Cn1c(=O)[nH]c2ncc(-c3cccc(C(=O)NCCCc4ccccc4)c3)cc21`, the IC50 in test [1] was 0.12 µM; on Thymidylate kinase, > 200 µM. Moreover, the MIC with Pseudomonas aeruginosa [2] and against Pseudomonas aeruginosa [5] was > 256 µg/mL throughout. Moreover, the Ratio IC50 in test [3] was > 1000. The molecule also had an inhibition in test [4] of 43%.
For the molecule `Cn1c(=O)[nH]c2ncc(-c3cccc(C(=O)NCCCc4ccc(F)cc4)c3)cc21`, the IC50 in test [1] is 0.12 µM; on Thymidylate kinase, 123 µM. In addition, the MIC with Pseudomonas aeruginosa [2] and in the test with Pseudomonas aeruginosa [5] was > 256 µg/mL in each case. Besides, the Ratio IC50 in test [3] is > 1000. Also, the inhibition in test [4] was 58%.
As for `Cn1c(=O)[nH]c2ncc(-c3cccc(C(N)=O)c3)cc21`, the Ratio IC50 in the test on BL21-DE3 was 60. The MIC in the test on Pseudomonas aeruginosa [2] and against Pseudomonas aeruginosa [5] was > 256 µg/mL each time. Moreover, the inhibition in test [4] came to 12%. In addition, the 50% inhibitory concentration (IC50) at Thymidylate kinase is > 200 µM.
